Assay results of several laboratories.
Nuclear receptor subfamily 4 group A member 2: Nuclear receptor subfamily 4 group A member 2 (Homo sapiens, UniProt P43354)
P2RY14: P2Y purinoceptor 14 (P2RY14, Homo sapiens, UniProt Q15391)
IRAK4: Interleukin-1 receptor-associated kinase 4 (IRAK4, Homo sapiens, UniProt Q9NWZ3)
JAK3 JH1: Tyrosine-protein kinase JAK3, JH1 (JAK3, Homo sapiens, UniProt P52333)

| SMILES | target | assay | test system | conditions | endpoint | value |
| --- | --- | --- | --- | --- | --- | --- |
| C=C1C(=O)O[C@@H]2C[C@@]3(C)CCCC(=C)[C@@H]3C[C@H]12 | Nuclear receptor subfamily 4 group A member 2 | thermal stability, DSF |  | 100 µM | ΔTm | -0.65 °C |
| O=C(COc1ccc(C(F)(F)F)cc1)N[C@@H](Cc1c[nH]c2ccccc12)C(=O)O | P2RY14 | cAMP, antagonist | HEK293 | 0.1 µM | inhibition | 34.8% |
| CCCCC(=O)Nc1ccc(-c2ccc3ncn(CCC)c(=O)c3c2)cn1 | Cyclin-dependent kinase-like 1 (CDKL1, Homo sapiens, UniProt Q00532) | binding, competition with immobilised ligand |  | 0.5 µM | remaining binding | 75% |
| CNS(=O)(=O)c1ccc(Nc2ncc(C(F)(F)F)c(N3CCC[C@](C)(O)C3)n2)c(C)c1 | Serine/threonine-protein kinase ULK1 (ULK1, Homo sapiens, UniProt O75385) | binding, competition with immobilised ligand |  | 1 µM | remaining binding | 11% |
| COc1ccc2oc(-c3ccc4nc(N)oc4c3)c/c(=N\c3ccccc3NC(=O)CCN)c2c1 | Eukaryotic elongation factor 2 kinase (EEF2K, Homo sapiens, UniProt O00418) | binding |  | 1 µM | remaining binding | 101% |
| CC(C)OC(=O)[C@H](Cc1c[nH]c2ccccc12)NC(=O)COc1ccc(Cl)cc1 | P2RY14 | cAMP, antagonist | HEK293 | 0.1 µM | inhibition | 39.6% |
| CNC(=O)c1ccccc1Nc1nc(Nc2ccc(CO)nc2)ncc1Cl | IRAK4 | enzyme activity, inhibitor, radiometric |  | 1 µM | remaining activity | 1.87% |
| NC/C(=C\F)COc1cccc(Cn2c(=S)[nH]c(=O)c3[nH]cnc32)c1 | Eosinophil peroxidase (Homo sapiens, UniProt P11678) | enzyme activity, inhibitor |  | 5 µM | remaining activity | 149% |
| CCN(CC)CCCC(C)Nc1ccnc2cc(Cl)ccc12 (stereo not shown) | Nuclear receptor subfamily 4 group A member 2 | thermal stability, DSF |  | 100 µM | ΔTm | 0.14 °C |
| Cc1ccc(OCC(=O)N[C@@H](Cc2c[nH]c3ccccc23)C(=O)OC(C)C)cc1 | P2RY14 | cAMP, antagonist | HEK293 | 0.1 µM | inhibition | 110% |
| COC(=O)c1cn(C)c2ccc(-c3cccnc3)cc12 | Nuclear receptor subfamily 4 group A member 2 | thermal stability, DSF |  | 100 µM | ΔTm | -0.46 °C |
| O=C(COc1ccc(Cl)cc1)N[C@@H](Cc1c[nH]c2ccccc12)C(=O)O | P2RY14 | cAMP, antagonist | HEK293 | 0.1 µM | inhibition | 47.6% |
| C1=C/COCc2cc(ccc2OCCN2CCCC2)Nc2nccc(n2)-c2cccc(c2)COC/1 | JAK3 JH1 | cell-free assay |  | 0.1 µM | remaining signal | 7.2% |
| C[C@H](NC(=O)C(=O)Nc1ccccc1C(C)(C)C)C(=O)N[C@@H](CC(=O)O)C(=O)COc1c(F)c(F)cc(F)c1F | Caspase-1 (CASP1, Homo sapiens, UniProt P29466) | enzyme activity, inhibitor |  |  | kinact/KI | 2.42e+06 M⁻¹ s⁻¹ |
| CCC(=O)NS(=O)(=O)c1ccc(-c2c(-c3ccccc3)noc2C)cc1 | Nuclear receptor subfamily 4 group A member 2 | thermal stability, DSF |  | 100 µM | ΔTm | -1.15 °C |
| O=C(COc1ccccc1)N[C@@H](Cc1c[nH]c2ccccc12)C(=O)O | P2RY14 | cAMP, antagonist | HEK293 | 0.1 µM | inhibition | 82.7% |
| CC[C@H](C)C(=O)O[C@H]1C[C@H](O)C=C2C=C[C@H](C)[C@H](CC[C@@H](O)C[C@@H](O)CC(=O)O)[C@H]21 | Nuclear receptor subfamily 4 group A member 2 | thermal stability, DSF |  | 100 µM | ΔTm | -0.15 °C |
| CNC(=O)c1ccccc1Nc1nc(Nc2ccc(CO)cc2)ncc1Cl | IRAK4 | enzyme activity, inhibitor, radiometric |  | 1 µM | remaining activity | 1.39% |
| CC(C)n1c(/C=C/C(O)CC(O)CC(=O)O)c(-c2ccc(F)cc2)c2ccccc21 (stereo not shown) | Nuclear receptor subfamily 4 group A member 2 | thermal stability, DSF |  | 100 µM | ΔTm | -0.62 °C |
| O=C(COc1ccc(Br)cc1)N[C@@H](Cc1c[nH]c2ccccc12)C(=O)O | P2RY14 | cAMP, antagonist | HEK293 | 0.1 µM | inhibition | 39% |
| COc1cccc2c(Nc3ccc4[nH]c(C(=O)N/N=C/c5ccc(SC)cc5)cc4c3)cc(C)nc12 | Nuclear receptor subfamily 4 group A member 2 | thermal stability, DSF |  | 100 µM | ΔTm | 0.02 °C |
| C#Cc1cc(-c2cc(Nc3nc(N[C@@H](C)c4ccc(F)cn4)ncc3Cl)n[nH]2)ccc1C=O | TRAF2 and NCK-interacting protein kinase (TNIK, Homo sapiens, UniProt Q9UKE5) | enzyme activity, inhibitor |  | 0.2 µM | inhibition | 56.6% |
| CC(C)OC(=O)[C@H](Cc1c[nH]c2ccccc12)NC(=O)c1ccc2ccccc2n1 | P2RY14 | cAMP, antagonist | HEK293 | 0.1 µM | inhibition | 55.4% |
| N#Cc1ccc(NC(=O)Nc2ccccc2)cc1 | JAK3 JH1 | cell-free assay, competition with immobilised ligand |  | 25 µM | remaining binding | 96% |
| CCC(C)(C)C(=O)O[C@H]1C[C@@H](C)C=C2C=C[C@H](C)[C@H](CC[C@@H]3C[C@@H](O)CC(=O)O3)[C@H]21 | Nuclear receptor subfamily 4 group A member 2 | thermal stability, DSF |  | 100 µM | ΔTm | -11 °C |
| Cc1cc(O)c(-c2ccc([C@@H](C)CN(C)C)cc2)c2c1[nH]c(=O)c1sccc12 | Microtubule-associated serine/threonine-protein kinase 4 (MAST4, Homo sapiens, UniProt O15021) | enzyme activity, inhibitor |  | 0.1 µM | inhibition | 2% |
| CCOC(=O)[C@H](Cc1c[nH]c2ccccc12)NC(=O)COc1ccc(C)cc1 | P2RY14 | cAMP, antagonist | HEK293 | 0.1 µM | inhibition | -48.9% |
| CCN1/C(=C/C(C)=O)Sc2ccc(F)cc21 | Corticotropin-releasing factor receptor 1 (CRHR1, Homo sapiens, UniProt P34998) | ligand displacement, radioligand |  | 10 µM | inhibition | 0% |
